Measured values from ChEMBL document CHEMBL4325822, “Discovery of a tetrazolyl β-carboline with in vitro and in vivo osteoprotective activity under estrogen-deficient conditions” (Medchemcomm, 2018).
The source made the active and inactive calls. The rule behind the calls is not given here.

Columns and labels:
Calvarial osteoblast [1] = assay: Osteogenic activity in Sprague-Dawley rat calvarial osteoblasts assessed as mineralized nodule formation at 100 pM after 21 days by alizarin red-S staining based light microscopic method; assay type: functional, cell-based
Outline: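 Osteoblasts at 10,000–15,000 cells/cm² in duplicate plates, 21 days in differentiation medium, medium changed every 48 h. Cells fixed in 4% PFA, stained with alizarin red-S (40 mM, pH 4.5, 30 min) and photographed. Stain extracted with 10% acetic acid, pH brought to 4.5 with ammonium hydroxide, read at 405 nm, normalized to cell number.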

[2] = Increase in BMP2 mRNA expression in Sprague-Dawley rat calvarial osteoblasts at 100 pM by RT-PCR method relative to control; assay type: functional, Calvarial osteoblast
Outline: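 Primary calvarial osteoblasts were lysed in TRIzol after treatment, and total RNA was extracted. Transcripts were quantified by real-time PCR using the comparative CT (ΔΔCT) method.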

[3] = Increase in Runx2 mRNA expression in Sprague-Dawley rat calvarial osteoblasts at 100 pM by RT-PCR method relative to control; assay type: functional, Calvarial osteoblast
Calvarial osteoblast [4] = assay: Increase in BMP2 protein expression in Sprague-Dawley rat calvarial osteoblasts at 100 pM after 48 hrs by Western blot analysis; assay type: functional, cell-based
Outline: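 Rat calvarial osteoblasts at 60-70% confluence were treated 48 h. Whole-cell lysates were blotted, blocked in 5% milk, and probed with primary antibody overnight at 4 °C, then with HRP secondary and ECL detection. Densitometry was normalized to β-actin; fold change versus untreated cells, three independent experiments, mean ± SEM.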

Calvarial osteoblast [5] = assay: Antioxidant activity in Sprague-Dawley rat calvarial osteoblasts assessed as inhibition of TNFalpha-induced intracellular ROS production at 100 pM after 24 hrs by DCFH-DA staining based fluorescence assay; assay type: functional, cell-based
Outline: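 Primary rat calvarial osteoblasts were treated 24 h, then washed twice with serum-free medium. DCFH-DA (10 µg·mL⁻¹) was added in medium with 2% serum, followed by 30 min in the dark. Fluorescence was read at Ex 485/Em 535 nm.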

[6] = Antioxidant activity assessed as DPPH radical scavenging activity at 500 ug/ml after 30 mins by spectrophotometric method relative to control; assay type: functional
Outline: (§1)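 The compound was serially diluted from 1000 to 1.95 µg·ml⁻¹ and mixed 1:1 with DPPH in methanol. After 30 min at room temperature, absorbance was read at 517 nm. Scavenging (%) = [(Abc − Abs)/Abc] × 100, where Abc is DPPH without compound.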

[7] = Antioxidant activity assessed as DPPH radical scavenging activity at 1.95 ug/ml after 30 mins by spectrophotometric method relative to control; assay type: functional; outline: as §1
[8] = Antioxidant activity assessed as DPPH radical scavenging activity after 30 mins by spectrophotometric method; assay type: functional; outline: as §1
[9] = Antioxidant activity assessed as SNP-induced nitric oxide free radical scavenging activity at 1000 ug/ml after 150 mins by Griess reagent based method relative to control; assay type: functional
Outline: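 Serial dilutions (1000 to 1.95 µg·ml⁻¹) were mixed with sodium nitroprusside (10 mM) and incubated 150 min. An equal volume of Griess reagent was added, and absorbance was read at 546 nm. Percentage scavenging was calculated relative to the control without compound.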

Rattus norvegicus [10] = assay: Antiosteoporotic activity in Sprague-Dawley rat model of OVX-induced bone loss assessed as restoration of bone mineral density loss in femur bone at 1 to 5 mg/kg po via gavage for 12 weeks by microcomputed tomographic analysis relative to control; assay type: functional
Outline: (§2)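 Adult female Sprague-Dawley rats were ovariectomized and left 12 weeks to become osteopenic. They then received 12 weeks of once-daily oral gavage (1% gum acacia vehicle) or subcutaneous estradiol, five days a week. Femurs were collected at sacrifice and scanned by micro-CT for BMD and trabecular microarchitecture. Ten rats per group; mean ± SEM.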

Rattus norvegicus [11] = assay: Antiosteoporotic activity in Sprague-Dawley rat model of OVX-induced bone loss assessed as protection against microarchitectural deterioration by measuring trabecular number at 1 mg/kg, po via gavage for 12 weeks by microcomputed tomographic analysis (reference value: 0.56 +/- 0.06 /millimeter); assay type: functional; outline: as §2
Rattus norvegicus [12] = assay: Antiosteoporotic activity in Sprague-Dawley rat model of OVX-induced bone loss assessed as protection against microarchitectural deterioration by measuring trabecular number at 5 mg/kg, po via gavage for 12 weeks by microcomputed tomographic analysis (reference value: 0.56 +/- 0.06 /millimeter); assay type: functional; outline: as §2
Rattus norvegicus [13] = assay: Antiosteoporotic activity in Sprague-Dawley rat model of OVX-induced bone loss assessed as mineral apposition rate at 1 mg/kg, po via gavage for 12 weeks by microcomputed tomographic analysis (reference value: 0.169 +/- 0.004 umeter/day); assay type: functional
Outline: (§3)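 Female Sprague-Dawley rats, 10-12 weeks old, ten per group, were ovariectomized and left 12 weeks for osteopenia. They were then dosed once daily by oral gavage for 12 weeks in 1% gum acacia vehicle. The estradiol arm received 100 µg·kg⁻¹ subcutaneously five days a week. Tetracycline and calcein were given intraperitoneally at 20 mg·kg⁻¹ each. Femur cross-sections (50 µm) were imaged by fluorescence microscopy for MAR and BFR.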

Rattus norvegicus [14] = assay: Antiosteoporotic activity in Sprague-Dawley rat model of OVX-induced bone loss assessed as bone formation rate at 5 mg/kg, po via gavage for 12 weeks by microcomputed tomographic analysis (reference value: 0.171 +/- 0.005 um3/um2/day); assay type: functional; outline: as §3
Rattus norvegicus [15] = assay: Antiosteoporotic activity in Sprague-Dawley rat model of OVX-induced bone loss assessed as increase in femoral bone strength by measuring energy at 5 mg/kg, po via gavage for 12 weeks by 3 point bending test (reference value: 46.27 +/- 4.36 mJ); assay type: functional
Rattus norvegicus [16] = assay: Antiosteoporotic activity in Sprague-Dawley rat model of OVX-induced bone loss assessed as increase in serum PINP level at 1 to 5 mg/kg, po via gavage for 12 weeks by ELISA; assay type: functional, organism-based
Outline: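 Ovariectomy model as above: 12 weeks of osteopenia, then 12 weeks of daily gavage or subcutaneous estradiol. Serum was separated at autopsy, and CTX and PINP were measured by ELISA kits.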

Rattus norvegicus [17] = assay: Upregulation of BMP2 mRNA expression in femur bone of Sprague-Dawley rat model of OVX-induced bone loss at 1 to 5 mg/kg, po via gavage for 12 weeks by qPCR analysis; assay type: functional, organism-based
Outline: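 Ovariectomized female SD rats, osteopenic after 12 weeks, dosed orally once daily for 12 weeks (1.0 or 5.0 mg·kg⁻¹·day⁻¹, 1% gum acacia vehicle); sham and OVX vehicle groups included. Femurs collected at sacrifice for qRT-PCR, analysed by the ΔΔCT method.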

[18] = Toxicity in Sprague-Dawley rat model of OVX-induced bone loss assessed as uterine weight at 1 mg/kg, po via gavage for 12 weeks (reference value: 0.12 +/- 0.02 g); assay type: organism-based; conditions: in vivo, 2016 h
[19] = Toxicity in Sprague-Dawley rat model of OVX-induced bone loss assessed as luminal area at 1 mg/kg, po via gavage for 12 weeks (reference value: 0.01 +/- 0.0004 mm2); assay type: organism-based; conditions: in vivo, 2016 h
[20] = Toxicity in Sprague-Dawley rat model of OVX-induced bone loss assessed as luminal epithelial height at 1 mg/kg, po via gavage for 12 weeks (reference value: 27.29 +/- 0.96 umeter); assay type: organism-based; conditions: in vivo, 2016 h
[21] = Toxicity in Sprague-Dawley rat model of OVX-induced bone loss assessed as total uterine area at 5 mg/kg, po via gavage for 12 weeks (reference value: 0.11 +/- 0.003 mm2); assay type: organism-based; conditions: in vivo, 2016 h

CCOC(=O)c1cc2c([nH]c3ccccc32)c(C(c2nnnn2C(C)(C)C)N2CCN(C)CC2)n1 (stereo unspecified)
Activity (Calvarial osteoblast [1]): Active
fold change (FC) [2]: 1.8 - 4.6
fold change (FC) [3]: 1.8 - 4.6
Activity (Calvarial osteoblast [4]): Active
inhibition (Calvarial osteoblast [5]): Active
Activity [6]: 43.5%
Activity [7]: 3.34%
Activity [8]: Dose-dependent effect
Activity [9]: 19.3%
Activity (Rattus norvegicus [10]): 46%
Activity (Rattus norvegicus [11]): 1.34 /millimeter
Activity (Rattus norvegicus [12]): 1.38 /millimeter
Activity (Rattus norvegicus [13]): 1.062 micrometer/day
Activity (Rattus norvegicus [14]): 0.98 um3/um2/day
Activity (Rattus norvegicus [15]): 60.87 mJ
Activity (Rattus norvegicus [16]): Active
Activity (Rattus norvegicus [17]): Active
Activity [18]: 0.13 g
Activity [19]: 0.012 mm2
Activity [20]: 3.7 um
Activity [21]: 0.13 mm2
